Experiment [1] deals with Human immunodeficiency virus 1. The experiment is described as follows: Antiviral activity by observing cytopathic effect induced by HIV-1 strain IIIB in de novo infected MT-4 cells. The class given is functional, organism-based. The following applies: Human immunodeficiency virus 1, MT4.
Experiment [2] has as its system MT4. The experiment is described as follows: Antiviral activity by analysis of p24 antigen concentration for HIV-1 strain IIIB in de novo infected MT-4 cells. It counts as functional, cell-based. The settings on record: Homo sapiens.
Experiment [3] addresses T1, Renin (Homo sapiens, UniProt P00797).
T1 sequence (P00797 whole entry): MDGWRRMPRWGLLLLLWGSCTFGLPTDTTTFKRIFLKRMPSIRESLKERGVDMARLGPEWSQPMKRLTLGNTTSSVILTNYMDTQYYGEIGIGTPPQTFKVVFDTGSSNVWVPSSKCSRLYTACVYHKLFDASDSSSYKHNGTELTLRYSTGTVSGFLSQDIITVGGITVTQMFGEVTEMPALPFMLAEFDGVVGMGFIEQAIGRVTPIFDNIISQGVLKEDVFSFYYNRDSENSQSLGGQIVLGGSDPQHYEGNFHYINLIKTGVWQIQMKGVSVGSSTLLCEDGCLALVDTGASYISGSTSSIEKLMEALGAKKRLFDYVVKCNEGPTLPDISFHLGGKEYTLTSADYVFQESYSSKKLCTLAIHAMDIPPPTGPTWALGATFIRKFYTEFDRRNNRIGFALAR
Kind of experiment: Selectivity for their inhibitory potency against human renin.

Experiment [4] concerns the target T2, Cathepsin D (Homo sapiens, UniProt P07339). The experiment is described as follows: (§1) Selectivity for their inhibitory potency against human cathepsin D.
Experiment [5] has as its target Pepsin A (Sus scrofa, UniProt P00791). The experiment is described as follows: Selectivity for their inhibitory potency against porcine pepsin. In a few lines:
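Porcine pepsin assayed in 0.1 M glycine–HCl, pH 2.0, with 0.5% hemoglobin substrate and [14C]methylhemoglobin tracer.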

In experiment [6] the target is Human immunodeficiency virus type 1 protease (Human immunodeficiency virus 1, UniProt Q72874). Kind of experiment: Inhibitory constant against HIV-1 protease. In a few lines: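 HIV-1 proteinase expressed in E. coli JM 105 and purified to homogeneity. Initial rates were taken from the absorbance decrease at 298 nm. IC50 came from a fit of the initial velocities. Ki was derived from IC50 accounting for enzyme, substrate and Km. Mean of two determinations.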

The test system of experiment [7] is MT4. The experiment is described as follows: Antiviral activity by analysis of p26 antigen concentration for HIV-2 strain EHO, replication in MT-4 cells. The class given is functional, cell-based. The following applies: Homo sapiens.
In experiment [8] the target is T2, Cathepsin D. The experiment is described as §1. It counts as functional.

T2 sequence (P07339 65-162 limits assumed): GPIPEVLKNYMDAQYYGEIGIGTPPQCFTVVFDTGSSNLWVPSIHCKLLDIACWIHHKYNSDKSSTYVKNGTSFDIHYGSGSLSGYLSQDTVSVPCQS
T2 sequence (P07339 169-412 limits assumed): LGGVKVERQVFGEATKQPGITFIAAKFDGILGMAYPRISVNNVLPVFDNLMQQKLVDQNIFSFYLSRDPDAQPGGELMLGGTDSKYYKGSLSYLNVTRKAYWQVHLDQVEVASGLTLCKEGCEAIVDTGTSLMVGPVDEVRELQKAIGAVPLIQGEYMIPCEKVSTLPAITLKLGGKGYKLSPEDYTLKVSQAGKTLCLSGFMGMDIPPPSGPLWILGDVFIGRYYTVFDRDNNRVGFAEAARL
Pepsin A, sequence (P00791 whole entry): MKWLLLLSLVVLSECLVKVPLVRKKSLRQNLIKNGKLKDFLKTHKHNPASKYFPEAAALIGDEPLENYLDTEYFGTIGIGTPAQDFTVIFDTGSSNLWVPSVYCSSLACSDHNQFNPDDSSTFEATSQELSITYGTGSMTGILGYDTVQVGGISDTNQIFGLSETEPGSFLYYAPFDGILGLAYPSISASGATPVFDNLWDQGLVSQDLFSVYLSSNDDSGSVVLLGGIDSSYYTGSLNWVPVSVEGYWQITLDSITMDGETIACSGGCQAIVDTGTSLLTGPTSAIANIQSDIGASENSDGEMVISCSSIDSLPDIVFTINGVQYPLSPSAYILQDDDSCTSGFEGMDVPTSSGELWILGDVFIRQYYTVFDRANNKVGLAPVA

`COc1ccc(CN[C@@H](C(=O)N[C@H](C(=O)NCc2nc3ccccc3[nH]2)C(C)C)[C@H](O)[C@H](Cc2ccccc2)NC(=O)[C@@H](NC(=O)CCc2ccc(O)cc2)C(C)(C)C)cc1`: the IC50 in experiment [1] was 96 nM; in experiment [2] it was 21 nM; in experiment [3] it was more than 10000 nM; in experiment [4], more than 10000 nM; in experiment [5], more than 10000 nM. Affinity in experiment [6] was put at a Ki of 13 nM.
For `COc1ccc(CN[C@@H](C(=O)N[C@H](C(=O)NCc2ccccc2)C(C)C)[C@H](O)[C@H](Cc2ccccc2)NC(=O)[C@@H](NC(=O)OCc2ccccc2)C(C)C)cc1`, the 50% inhibitory concentration (IC50) in experiment [1] was 320 nM; in experiment [2] it was 132 nM; in experiment [3], more than 10000 nM; in experiment [4], 110 nM; in experiment [5], more than 10000 nM; in experiment [7], 810 nM. In experiment [6], this molecule yielded a Ki of 7.4 nM.
Take `CC(C)[C@H](NC(=O)[C@H](NCc1ccccc1)[C@H](O)[C@H](Cc1ccccc1)NC(=O)[C@@H](NC(=O)OCc1ccccc1)C(C)(C)C)C(=O)NCc1ccccc1`: the IC50 is 320 nM in experiment [1]; 93 nM in experiment [2]; more than 10000 nM in experiment [3]; 60 nM in experiment [4]; more than 10000 nM in experiment [5]; 1400 nM in experiment [7]. In addition, in experiment [6], the Ki was 9.2 nM.
As for `CC(C)[C@H](NC(=O)[C@H](NCc1ccc(Cl)cc1)[C@H](O)[C@H](Cc1ccccc1)NC(=O)[C@@H](NC(=O)OCc1ccccc1)C(C)(C)C)C(=O)NCc1nc2ccccc2[nH]1`, the concentration for half-maximal inhibition (IC50) is 34 nM in experiment [1]; 11.3 nM in experiment [2]; more than 10000 nM in experiment [3]; 1800 nM in experiment [4]; more than 10000 nM in experiment [5]; 240 nM in experiment [7]. The molecule further registered a Ki in experiment [6] of 7.5 nM.
Consider `COc1ccc(CN[C@@H](C(=O)N[C@H](C(=O)NCc2nc3ccccc3[nH]2)C(C)C)[C@H](O)[C@H](Cc2ccccc2)NC(=O)[C@@H](NC(=O)OCc2ccccc2)C(C)C)cc1`, for which the IC50 in experiment [1] was 25 nM; in experiment [2], 9.7 nM; in experiment [3], more than 10000 nM; in experiment [4] it was 380 nM; in experiment [5], more than 10000 nM; in experiment [7] it was 460 nM. The molecule further yielded a Ki in experiment [6] of 3.4 nM.
Turning to `CC(C)[C@H](NC(=O)OCc1ccccc1)C(=O)N[C@@H](Cc1ccccc1)[C@@H](O)[C@@H](NCc1ccccc1)C(=O)N[C@H](C(=O)NCc1ccccc1)C(C)C`, the 50% inhibitory concentration (IC50) is 580 nM in experiment [1]; 315 nM in experiment [2]; more than 10000 nM in experiment [3]; 35 nM in experiment [8]; more than 10000 nM in experiment [5]; more than 3000 nM in experiment [7]. The molecule also showed a Ki in experiment [6] of 6.1 nM.
With `COc1ccc(CN[C@@H](C(=O)N[C@H](C(=O)NCc2nc3ccccc3[nH]2)C(C)C)[C@H](O)[C@H](Cc2ccccc2)NC(=O)[C@@H](NC(=O)C(C)Oc2ccccc2)C(C)(C)C)cc1` (some centres not stated), the IC50 is 38 nM in experiment [1]; 7.9 nM in experiment [2]; more than 10000 nM in experiment [3]; 2000 nM in experiment [4]; more than 10000 nM in experiment [5]; 470 nM in experiment [7]. Further, in experiment [6], the Ki was determined as 6 nM.
As for `COc1ccc(CN[C@@H](C(=O)N[C@H](C(=O)NCc2nc3ccccc3[nH]2)C(C)C)[C@H](O)[C@H](Cc2ccccc2)NC(=O)[C@@H](NC(=O)OCc2ccccc2)C(C)(C)C)cc1`, the IC50 was 14 nM in experiment [1]; 5.4 nM in experiment [2]; more than 10000 nM in experiment [3]; 1000 nM in experiment [4]; more than 10000 nM in experiment [5]; 385 nM in experiment [7]. Further, the Ki in experiment [6] came out at 4.6 nM.
In experiment [1], `CC(C)[C@H](NC(=O)OCc1ccccc1)C(=O)N[C@@H](Cc1ccccc1)[C@@H](O)[C@@H](NCc1ccccc1)C(=O)N[C@@H](C(=O)NCc1ccccc1)C(C)(C)C.CC(C)[C@H](NC(=O)OCc1ccccc1)C(=O)N[C@@H](Cc1ccccc1)[C@@H](O)[C@@H](NCc1ccccc1)C(=O)N[C@H](C(=O)NCc1ccccc1)C(C)(C)C` (stereo in doubt; 33(4:1)) gave a half-inhibitory concentration (IC50) of more than 3000 nM. This molecule displayed an inhibition constant Ki in experiment [6] of more than 3000 nM.

The record behind these values is ChEMBL document CHEMBL1127464, “Inhibitors of HIV-1 proteinase containing 2-heterosubstituted 4-amino-3-hydroxy-5-phenylpentanoic acid: synthesis, enzyme inhibition, and antiviral activity” (J Med Chem, 1994).
